Consider 13 compounds from PubChem BioAssay.

Experiment [1] is described as follows: inhibitors of TNFa-induced NFkB p65 translocation, primary screen, imaging, HUVEC, MLSMR starter and 10KST1 sets (AID 438;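 active = inhibition above 20% together with a positive visual image hit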;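 note: compound added about 3h40 before a 20 min TNFalpha stimulation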;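 for inhibition: signal is the nuclear over cytoplasmic p65 intensity ratio per well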). As to conditions: HUVEC TNFa-induced p65 nuclear translocation; cell count: measured here: nuclei count (cytotoxicity indicator), at 2.08 µM; inhibition: at 2 µM, stronger effect = higher value, 0% TNFa-plus-vehicle, 100% no-TNFa wells.
Experiment [2] can be described thus: endothelial E-selectin expression blockers – imaging, HUVEC, immunofluorescence, MLSMR starter and 10KST1 sets, primary screen (AID 487;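 active = visually confirmed hit in the image check and inhibition above 20%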;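 for inhibition: signal is fraction of cell area covered by stained E-selectin grains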;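 for nuclei count: 100% = median nuclei count of all wells on the same plate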). As to conditions: HUVEC TNFalpha-induced E-selectin immunofluorescence imaging, at 2 µM; inhibition: stronger effect = higher value; nuclei count: measured here: cell number, toxicity.
Experiment [3] can be described thus: Primary imaging screen for DUSP6 inhibitors that restore phospho-Erk in transfected HeLa cells, chemical complementation (AID 609;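 active = compounds giving at least 50% inhibition in the cell-based MKP-3 phosphatase rescue imaging test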;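 for inhibition: phospho-Erk level distribution per well compared with pooled transfected vehicle control wells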). The settings on record: HeLa MKP-3 transfected, phospho-Erk imaging KS statistic, at 10 µM, cells stimulated with TPA for 15 min.
Experiment [4] has as its target Dual specificity protein phosphatase 6 (Homo sapiens) (UniProt Q16828). The description is as above. As to conditions: HeLa MKP-3 transfected, phospho-Erk imaging KS statistic; at 10 µM; stronger effect = higher value; cells stimulated with TPA for 15 min.
Experiment [5] concerns the target Voltage-gated potassium channel subunit beta-2 (Rattus norvegicus) (UniProt P62483). The experiment is described as follows: inhibitors of rat Kvbeta2 reductase activity – biochemical, NADPH fluorescence, primary screen (AID 622;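 active = fluorescence slope higher than the sample average by over 3 SD, cut at about -0.22 in these data, passing the limit was not always enough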;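 note: slope of raw intensity against log time taken from 70 to 1610 s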). The settings on record: recombinant KvBeta, 4-cyanobenzaldehyde reduction, at 10 µM, stronger effect = higher value.
Experiment [6] shares this target. The experiment is described as follows: enhancers of rat Kvbeta2 NADPH turnover – biochemical, NADPH fluorescence, primary screen (AID 623).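 Note: fluorescence intensity change per second fitted from 20 to 320 s.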 The settings on record: Recombinant KvBeta, NADPH fluorescence decrease slope, 10 min; at 10 µM; stronger effect = lower value.
Experiment [7] has as its target Muscarinic acetylcholine receptor M4 (Homo sapiens) (UniProt P08173). As to the kind of experiment: M4-linked GIRK flux change, two-sided – cell-based, HEK293 M4/GIRK, thallium flux, BTC-AM, M4 allosteric agonist project, primary screen (AID 625;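 active = fluorescence slope after compound addition differing from the mean of all tested samples at 99.7% confidence, mostly higher but some lower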;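 note: thallium influx through GIRK channels coupled to M4 in HEK293 cells with BTC-AM dye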). The settings on record: at 10 µM, actives lie on both sides. The essentials: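 Assay system: HEK293 cells with M4 receptor and GIRK channels / Controls: carbachol and DMSO controls / Schedule: 1 h dye loading, 2 min kinetic read / Technique: kinetic fluorescence with BTC-AM dye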

A short description of experiment [8]: inhibitors of larval lipid processing in zebrafish, primary screen, whole organism, PED6 fluorescence, gall bladder and intestine (AID 686;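 active = a full or partial loss of lipid-probe fluorescence in the fish gall bladder, intestine or both, judged by eye; inactive = no fluorescence loss, or compound toxic to the fish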;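 note: signal comes from phospholipase A2 cleavage of quenched PED6 carried via bile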). The settings on record: Zebrafish larvae PED6 lipid processing, fluorescence scoring; screened at 20 µM (by protocol). The essentials: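 Doses: 20 µM single dose. Test system: live zebrafish larvae aged 5-7 days, whole organism. Quantity: five larvae per well. Measured by: By-eye fluorescence microscopy. Reagent: ingested quenched lipid PED6 at 100 nM. Read-out: visual per-well fluorescence inhibition score. Times: overnight exposure of larvae to compound plus PED6.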

Experiment [9] in a line: loss of swimming-algae plug formation – whole organism, Chlamydomonas reinhardtii, WT vs cilia-less mutant, absorbance, 96-well, primary screen (AID 463189;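 active = inhibition at or above 50% relative to wild type and mutant plate controls; inactive = inhibition below 50%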;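 note: 0% = wild type cc124 cells in DMSO and 100% = ciliumless bld1 mutant cells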). The settings on record: Chlamydomonas reinhardtii gravitaxis, OD600 absorbance, 2 days; at 10 µM; stronger effect = higher value.
[10] abbreviates: measured here: cell density z-score.
The mark [11] stands for this setting: measured here: nuclear c-Myc green intensity z-score.
The mark [12] stands for this setting: measured here: nuclear pErk red intensity z-score, stronger effect = higher value.

SMILES strings stand for the structures. Calls of active or inactive are those of the source.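 Rule for the calls, unless noted: active = NADPH fluorescence slope more negative than the mean of all samples by about 3 SD, 99.7% confidence; inactive = the rest.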

Sequence of Dual specificity protein phosphatase 6 (Homo sapiens) (Q16828 whole entry, looked up): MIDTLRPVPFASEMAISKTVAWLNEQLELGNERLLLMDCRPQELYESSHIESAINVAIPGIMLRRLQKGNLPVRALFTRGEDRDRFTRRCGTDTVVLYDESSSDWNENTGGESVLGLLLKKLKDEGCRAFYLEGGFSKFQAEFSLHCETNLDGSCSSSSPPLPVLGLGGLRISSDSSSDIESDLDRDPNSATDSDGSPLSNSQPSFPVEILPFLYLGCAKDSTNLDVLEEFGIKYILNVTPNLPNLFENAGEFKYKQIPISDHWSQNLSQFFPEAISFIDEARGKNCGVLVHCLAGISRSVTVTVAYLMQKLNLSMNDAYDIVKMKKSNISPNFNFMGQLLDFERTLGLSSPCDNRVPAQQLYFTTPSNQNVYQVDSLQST
Sequence of Voltage-gated potassium channel subunit beta-2 (Rattus norvegicus) (P62483 whole entry, looked up): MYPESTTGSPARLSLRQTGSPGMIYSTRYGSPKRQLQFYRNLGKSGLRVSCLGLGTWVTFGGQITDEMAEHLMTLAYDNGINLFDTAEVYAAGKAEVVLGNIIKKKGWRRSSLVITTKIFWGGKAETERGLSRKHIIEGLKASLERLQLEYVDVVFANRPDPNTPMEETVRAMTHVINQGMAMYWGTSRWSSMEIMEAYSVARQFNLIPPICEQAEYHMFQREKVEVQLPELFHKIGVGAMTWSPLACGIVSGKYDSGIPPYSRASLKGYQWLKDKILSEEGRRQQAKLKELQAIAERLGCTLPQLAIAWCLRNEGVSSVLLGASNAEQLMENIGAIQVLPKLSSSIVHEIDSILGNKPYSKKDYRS
Sequence of Muscarinic acetylcholine receptor M4 (Homo sapiens) (P08173 whole entry, looked up): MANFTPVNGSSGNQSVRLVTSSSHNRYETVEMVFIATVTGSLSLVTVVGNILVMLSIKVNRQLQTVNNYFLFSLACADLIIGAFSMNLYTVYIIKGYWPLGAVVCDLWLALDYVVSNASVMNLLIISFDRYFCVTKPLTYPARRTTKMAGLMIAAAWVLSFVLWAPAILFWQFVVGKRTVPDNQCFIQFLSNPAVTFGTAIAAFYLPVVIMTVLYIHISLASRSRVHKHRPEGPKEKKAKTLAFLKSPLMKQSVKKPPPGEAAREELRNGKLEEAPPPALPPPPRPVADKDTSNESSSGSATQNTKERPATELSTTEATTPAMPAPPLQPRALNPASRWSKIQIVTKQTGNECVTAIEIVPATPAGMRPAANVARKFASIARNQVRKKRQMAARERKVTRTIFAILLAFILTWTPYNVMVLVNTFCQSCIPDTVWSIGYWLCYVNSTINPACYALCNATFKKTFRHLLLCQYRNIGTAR

In the case of `COc1cccc(NC(=O)c2cc(C(=O)Nc3cccc(OC)c3)n(C)n2)c1`, the cell count in [1] came to 589. The inhibition was 5.1% (inactive) in experiment [1], -73.5% (inactive) in experiment [2], 1.12% (inactive) in experiment [4] and -5.34% (inactive) in [9]. The compound further came in with a nuclei count in experiment [2] of 108%. Besides, the z-score is -0.897 in experiment [3] (setting [10]), 0.197 in [3] (setting [11]) and 0.57 in experiment [3] (setting [12]). Besides, the figures for the fluorescence slope in [5] and in [7] were -0.504 (inactive) and 0.00667 (inactive), respectively. In addition, in [6], the NADPH fluorescence slope was -3.5e-05 (inactive). Moreover, in experiment [8], the result was inactive.
Regarding `CCOC(=O)Cc1[nH]nc2c1C(c1cc(OC)ccc1OC)C(C#N)=C(N)O2` (centres undefined), in [1], the cell count came to 591. Besides, the inhibition in experiment [1] is -5.3% (inactive); in experiment [2] it was -13.2% (inactive); in experiment [4], 21% (inactive); in [9] it was -4.63% (inactive). The same compound yielded a nuclei count in experiment [2] of 140%. Further, the values for the z-score in [3] (setting [10]), in [3] (setting [11]) and in experiment [3] (setting [12]) were 1.07, 1.02 and 0.992, respectively. The results for the fluorescence slope in experiment [5] and in experiment [7] were -0.503 (inactive) and 0.00642 (inactive), respectively. Moreover, the NADPH fluorescence slope in experiment [6] is -5.8e-05 (inactive). In addition, the result in [8] was inactive.
Regarding `CNC(=O)CCn1nc(-c2ccccc2)c2ccccc2c1=O`, the cell count in experiment [1] is 737. For the same compound, the inhibition was -2.4% (inactive) in [1], -67.9% (inactive) in experiment [2], 11.4% (inactive) in experiment [4] and 10.7% (inactive) in [9]. Moreover, the nuclei count in experiment [2] worked out at 156%. Further, the results for the z-score in experiment [3] (setting [10]), in [3] (setting [11]) and in [3] (setting [12]) were 1.04, -1.35 and -0.0887, respectively. The fluorescence slope in [5] was -0.455 (inactive); in experiment [7], 0.00449 (inactive). Moreover, the NADPH fluorescence slope in [6] is -2.4e-05 (inactive). Besides, the outcome in experiment [8] was inactive.
For the compound `CCCc1nnc(NC(=O)Nc2ccccc2OC)s1`, in experiment [1], the cell count amounted to 618. The inhibition in experiment [1] is -9.4% (inactive); in [2], 14.1% (inactive); in experiment [4], 42.6% (inactive); in [9], -5.69% (inactive). Moreover, the nuclei count in experiment [2] is 100%. Also, the z-score in experiment [3] (setting [10]) is 1.95; in experiment [3] (setting [11]), 0.159; in experiment [3] (setting [12]) it was -0.528. Moreover, the figures for the fluorescence slope in experiment [5] and in experiment [7] were -0.515 (inactive) and 0.0109 (inactive), respectively. Moreover, in [6], the NADPH fluorescence slope was -4.1e-05 (inactive). Besides, the result in experiment [8] was inactive.
On to `COc1ccc(OC)c(C2C(C#N)=C(N)Oc3cc(C)n(Cc4ccccn4)c(=O)c32)c1` (centres undefined), for which the cell count in experiment [1] was found to be 736. In addition, the inhibition was 3.4% (inactive) in experiment [1], -76% (inactive) in experiment [2], 13.2% (inactive) in experiment [4] and 11.4% (inactive) in experiment [9]. This compound had a nuclei count in [2] of 167%. Further, the z-score in [3] (setting [10]) was 0.84; in experiment [3] (setting [11]) it was 0.709; in experiment [3] (setting [12]), -0.214. For the same compound, the results for the fluorescence slope in experiment [5] and in experiment [7] were -0.443 (inactive) and 0.0059 (inactive), respectively. In addition, in [6], the NADPH fluorescence slope was -7.4e-05 (inactive). The compound was classed as inactive in experiment [8].
For the compound `COC(=O)c1[nH]c2cc(OC)ccc2c1NC(=O)CN1CCN(c2cccc(C)c2)C(C)C1` (centres undefined), the cell count in [1] is 670. The inhibition is 1% (inactive) in experiment [1], -108% (inactive) in experiment [2], -1.12% (inactive) in [4] and 4.21% (inactive) in experiment [9]. The nuclei count in [2] was determined as 166%. The z-score was -0.376 in experiment [3] (setting [10]), -0.924 in experiment [3] (setting [11]) and -0.753 in [3] (setting [12]). The fluorescence slope in [5] was -0.429 (inactive); in experiment [7] it was 0.0042 (inactive). Further, the NADPH fluorescence slope in [6] is -3.4e-05 (inactive). In addition, the compound was called inactive in experiment [8].
With `C=CCN=C(NC#N)SCCc1ccccc1`, in experiment [1], the cell count was 587. The inhibition in [1] was -16.1% (inactive); in experiment [2], 49.5% (inactive); in [4] it was -5.62% (inactive); in experiment [9] it was -0.302% (inactive). Further, in experiment [2], the nuclei count came to 161%. Besides, the z-score in [3] (setting [10]) was -0.943; in experiment [3] (setting [11]) it was 1.91; in experiment [3] (setting [12]), -0.167. Further, the fluorescence slope in [5] is -0.498 (inactive); in [7] it was 0.00676 (inactive). Also, in experiment [6], the NADPH fluorescence slope was -6.6e-05 (inactive). Besides, the outcome in experiment [8] was inactive.
Take `CCC(=O)Nc1ccc(-c2nnc(-c3ccccc3)o2)cc1`: the cell count in [1] came out at 647. The inhibition is 1.6% (inactive) in experiment [1], 18.6% (inactive) in experiment [2], 1.63% (inactive) in [4] and 30.3% (inactive) in experiment [9]. This compound gave a nuclei count in experiment [2] of 89.6%. For the same compound, the figures for the z-score in [3] (setting [10]), in experiment [3] (setting [11]) and in experiment [3] (setting [12]) were 1.36, -0.514 and 1.06, respectively. The values for the fluorescence slope in [5] and in experiment [7] were -0.444 (inactive) and 0.00653 (inactive), respectively. In addition, the NADPH fluorescence slope in experiment [6] was -8.1e-05 (inactive). Also, the outcome in experiment [8] was inactive.
As to `C=CCN(CC=C)c1nc2ccccc2nc1C(C#N)C(=O)OC(C)C` (centres undefined), the cell count in experiment [1] amounted to 639. Further, the inhibition in [1] was -6.1% (inactive); in experiment [2], -48.1% (inactive); in experiment [4] it was -13.3% (inactive); in experiment [9] it was 7.18% (inactive). The same compound came in with a nuclei count in experiment [2] of 173%. Further, the z-score in experiment [3] (setting [10]) is -0.0253; in experiment [3] (setting [11]), -0.36; in [3] (setting [12]), 0.934. For the same compound, the values for the fluorescence slope in [5] and in [7] were -0.467 (inactive) and 0.00206 (inactive), respectively. Besides, in experiment [6], the NADPH fluorescence slope was -4.8e-05 (inactive). Further, the result in experiment [8] was inactive.
As for `Cc1cccc(N2CC(=O)N(c3cccc(C)c3)CC2=O)c1`, the cell count in experiment [1] came out at 691. Moreover, the inhibition in experiment [1] was -1.4% (inactive); in experiment [2] it was -33.5% (inactive); in experiment [4], 3.97% (inactive); in experiment [9], -8.04% (inactive). Also, the nuclei count in [2] came to 201%. Also, the z-score was -0.963 in experiment [3] (setting [10]), 0.808 in experiment [3] (setting [11]) and -0.574 in [3] (setting [12]). The fluorescence slope in [5] is -0.477 (inactive); in experiment [7] it was 0.00702 (inactive). Further, the NADPH fluorescence slope in [6] was -5.4e-05 (inactive). For the same compound, in experiment [8], the call was inactive.
Regarding `CC1CCN(c2ncnc3c2cnn3Cc2ccc(Cl)cc2)CC1`, in [1], the cell count worked out at 549. In addition, the inhibition in [1] was -8.1% (inactive); in experiment [2], 2.1% (inactive); in experiment [4], 13.9% (inactive); in experiment [9], 4.22% (inactive). This compound also came in with a nuclei count in experiment [2] of 135%. In addition, the z-score in [3] (setting [10]) was -0.011; in [3] (setting [11]), 0.63; in [3] (setting [12]), 0.724. Besides, the results for the fluorescence slope in [5] and in experiment [7] were -0.348 (inactive) and 0.00585 (inactive), respectively. In [6], the NADPH fluorescence slope is -1.7e-05 (inactive). The compound was called inactive in experiment [8].
Take `CCN(CC)CCN1C(=O)C(=O)/C(=C(/O)c2c(C)[nH]c(C(=O)OC)c2C)C1c1cccc(OC)c1` (centres undefined): in [1], the cell count was found to be 699. The inhibition was -1% (inactive) in experiment [1], -150% (inactive) in experiment [2], 13.2% (inactive) in [4] and 16.5% (inactive) in [9]. The nuclei count in experiment [2] came out at 188%. The z-score in experiment [3] (setting [10]) was -0.637; in experiment [3] (setting [11]), -0.455; in experiment [3] (setting [12]), -0.673. Also, the fluorescence slope is -0.445 (inactive) in experiment [5] and 0.0061 (inactive) in experiment [7]. Further, the NADPH fluorescence slope in experiment [6] is -7.9e-05 (inactive). In addition, the call in experiment [8] was inactive.
As for `CCCCc1nc(N2CCOCC2)c(C#N)c2c1CCCC2`, the cell count in [1] was 559. In addition, the inhibition in [1] was -11.7% (inactive); in [2] it was -89.9% (inactive); in [4], -15.1% (inactive); in [9] it was 11.9% (inactive). In experiment [2], this compound showed a nuclei count of 141%. Besides, the results for the z-score in experiment [3] (setting [10]), in experiment [3] (setting [11]) and in [3] (setting [12]) were 0.356, 0.825 and 0.364, respectively. Further, the fluorescence slope is -0.449 (inactive) in [5] and 0.00395 (inactive) in experiment [7]. Also, in experiment [6], the NADPH fluorescence slope was -0.000117 (inactive). Further, in [8], the outcome was inactive.
